aDG glyco up = alpha-DG glycosylation activation. activation, % at 10 µM. AID 624168. hit rate 0.22% among 360,000. Pro5-aDG cells, alpha-DG glycosylation AlphaScreen (IIH6); 0% Pro5, 100% B10-LARGE cell signal;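 active = activation of at least 8% versus controls, or a plate z-score of at least 8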;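 also: Pro5 are CHO cells carrying HIG-tagged alpha-DG that lacks glycosylation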
CHOP inh = CHOP inhibition in unfolded protein response; CHO-K1 CHOP-promoter luciferase, tunicamycin-induced, 15-18 h; hit rate 3.8% among 220,000; AID 2732; inhibition, % at 10 µM;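 active = compounds that reduced the stress-induced luciferase reporter signal by more than about 70% of percent inhibition, limit read from the data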;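 also: 0% = tunicamycin plus vehicle and 100% = wells without tunicamycin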
XBP1 UPR activ = activators of adaptive arm of unfolded protein response (XBP1). activation, % at 20 µM. AID 463104. hit rate 0.33% among 330,000. CHO-XBP1 luciferase reporter, IRE1-XBP1 UPR activation, luminescence; percent of tunicamycin response, DMSO as zero;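 active = versus positive control, 20 µM dose yields 30% or more activation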;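 also: 100% = tunicamycin at 10 µg/mL and 0% = DMSO only wells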
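Material: CHO-XBP1 cells stably carrying IRE1-XBP1-driven luciferase reporter | Medium: F12 with 10% serum | Compound dosing: 20 µM single concentration, DMSO 1% | Incubation: Overnight seeding at 37 °C, 6 h compound treatment at 37 °C | Detection: Steady-Glo luminescence read | Read-out basis: % activation of reporter signal versus tunicamycin and DMSO controls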
MPTP inh = permeability transition pore inhibition | hit rate 1.4% among 360,000 | inhibition, % at 10 µM | isolated mouse mitochondria, Ca2+ swelling absorbance, 30 min;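 active = inhibition of 50% or more, scaled per plate between neutral and stimulator controls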;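 also: 0% = DMSO wells given calcium and 100% = 1 mM EGTA wells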
GRIN3A LBD mod = modulates the human NR3A ligand-binding domain | NR3A LBD differential scanning fluorimetry, Tm shift; 0% = protein alone, 100% = glycine-bound protein | hit rate 2.5% among 340,000 | Tm shift relative to glycine control, % at 25 µM;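 active = melting temperature shift of at least 10% of the positive control shift, at one fixed dose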
CHOP UPR activ = apoptotic UPR (CHOP) activation; CHO-CHOP luciferase reporter, luminescence; percent of tunicamycin response over DMSO baseline; activation, % at 10 µM; AID 449763; hit rate 0.34% among 330,000;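 active = at 10 µM dose, activation of 40% or more, normalized to positive control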;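 also: 100% = tunicamycin at 10 µg/mL and 0% = DMSO alone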
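Dosing – one dose, 10 µM in 0.5% DMSO · System – CHO-CHOP cells, stable luciferase reporter of PERK-eIF2a-CHOP signalling · Input – 500 cells/well · Control set – tunicamycin 10 µg/mL final as positive, DMSO-only wells as negative · Timing – 6 h compound treatment, 37 °C · Measure – % activation vs tunicamycin · Technique – luminescence read with Steady-Glo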
Numbers without * were called inactive; . = no result given. In the library only some 5.6% were active in any assay of this set; here they are far more common.

SMILES | aDG glyco up | CHOP inh | XBP1 UPR activ | MPTP inh | GRIN3A LBD mod | CHOP UPR activ
Cc1nn(-c2ccccc2)c2sc(C(=O)N3CCCCC3)cc12 | 0.2 | 81.9* | 3.0 | -2.9 | -2.1 | 5.9
O=C(CC(=O)c1cc(Cl)ccc1O)c1ccccc1 | -0.3 | 110.3* | 3.2 | 22.5 | 2.8 | 19.3
O=C(COc1ccccc1)NCC(=O)Nc1cccc(S(=O)(=O)NC2=NCCC2)c1 | -0.2 | 2.5 | -3.5 | -0.6 | 1.0 | -0.5
COc1cccc(/C=C(\C#N)C(=O)NC2CCS(=O)(=O)C2)c1 (stereo not given) | 0.2 | -0.3 | -1.5 | -0.8 | 13.1* | 2.5
CCOC(=O)C1=C(O)C(=O)NC(c2ccccc2)=C(OCC)C1 | -0.1 | 94.7* | 0.6 | -1.0 | -0.5 | 3.5
COc1ccccc1C(=O)NC(=O)COC(=O)c1cccc(NC(C)=O)c1 | -0.2 | . | 2.5 | -0.8 | 0.2 | 4.0
Cc1nc2c(c(=O)n1CCC1=CCCCC1)c1nc3ccccc3nc1n2/N=C/c1ccco1 | -0.1 | 30.4 | 2.8 | 1.9 | -1.8 | 2.1
COCC(=O)n1nc(-c2ccccc2)nc1NCc1ccc(F)cc1 | -0.1 | 42.1 | -0.5 | 0.5 | 12.7* | 1.5
CCOc1ccc(C(=O)Nc2ccc3[nH]ncc3c2)cc1 | -0.1 | . | -3.0 | 0.3 | 7.0 | 3.7
CCCCC(Nc1ncnc2ccccc12)C(=O)O (stereo not given) | 0.0 | -6.7 | 2.9 | -1.0 | -0.5 | -0.8
CCOC(=O)c1sc(NC(=O)CN2C(=O)NC3(CC(C)CC(C)(C)C3)C2=O)c(C(=O)OCC)c1C (stereo not given) | 0.0 | 3.1 | -2.3 | -0.6 | -3.0 | 2.2
Cc1ccc(NC(=O)CSc2nnc(-c3cccnc3)s2)cc1 | 0.4 | 7.6 | -1.4 | 0.3 | 0.8 | 5.2
Cc1ccc(-c2nnc(SCC(=O)N/N=C/c3ccc(C)s3)n2-c2ccc(C)cc2)cc1 | -0.1 | 74.6* | -1.8 | 1.8 | -2.8 | 0.6
C/C(=N\NC(=O)c1ccccc1Cl)c1ccccn1 | -0.3 | . | 6.7 | -0.5 | 1.1 | 21.2
CCC1C(=O)C[C@H]2CCN3C(=O)CCCC1C23 (stereo not given in full) | 0.0 | . | 0.5 | -0.4 | -1.0 | 1.6
COc1ccccc1CN(C)C(=O)c1cc(S(=O)(=O)N2CCCCCC2)ccc1OC | -0.3 | . | . | 0.5 | . | .
Cc1ccc(NC(=S)NNc2ccc([N+](=O)[O-])cc2S(=O)(=O)Nc2ccccc2C(=O)O)cc1C | -0.2 | -29.7 | . | 9.0 | 26.1* | .
O=C(Nc1nnc(SCc2ccc(F)cc2)s1)c1ccc2c(c1)C(=O)N(c1ccccc1Cl)C2=O | -0.2 | 15.6 | -1.7 | 44.2 | 8.5 | -1.9
Cc1ccc(NCN2C(=O)C(=O)c3ccccc32)nc1 | 1.5 | 34.5 | 1.7 | 1.2 | 13.1* | -0.6
Cc1c(C(=O)NC(=S)N(Cc2ccccc2)c2ccccn2)cccc1[N+](=O)[O-] | -0.2 | . | -1.5 | -1.2 | 1.2 | 1.8
Cc1ccc(/C=N/Nc2cccc3cccnc23)c(O)c1 | -0.6 | 21.3 | 9.2 | 0.7 | 10.1* | 3.4
Cc1c(C(=O)c2ccccc2)c(=O)n(C)c(=O)n1C | 0.0 | 8.3 | -1.9 | 0.1 | -0.4 | 2.1
O=C(Nc1nonc1NC(=O)c1cccs1)c1cccs1 | 0.2 | 7.3 | -0.2 | 1.7 | -8.8 | -2.0
CCOC(=O)c1c(NC(=O)CC2Nc3cc(C)c(C)cc3NC2=O)sc(C)c1C (stereo not given) | -0.2 | 73.7* | -0.9 | -1.4 | -1.5 | 1.6
O=C(NCc1cc(Cl)cc(Cl)c1)c1csc(COCCO)n1 | 0.0 | . | . | 0.5 | . | .
SMILES | aDG glyco up | CHOP inh | XBP1 UPR activ | MPTP inh | GRIN3A LBD mod | CHOP UPR activ
S=C(Nc1ccc(Cl)cc1)c1nc2ccccc2s1 | -0.2 | -33.9 | 2.1 | 0.8 | -1.0 | 4.2
O=C(CC1SC(=NC2CCCCC2)NC1=O)Nc1ccccc1 (stereo not given) | 0.1 | 29.1 | -1.8 | -0.9 | -1.2 | 2.2
Cc1ccc(C)c(NC(=O)Cn2nc(-c3ccccc3)nc2-c2ccccc2)c1 | 0.0 | 86.8* | -0.4 | -0.7 | -2.5 | -2.4
COc1ccc(Br)cc1CNC(=O)CCc1nc(-c2ccc(C)cc2)no1 | 1.1 | 75.6* | -2.4 | -3.1 | -24.1 | -0.9
COc1ccc(CN(C(=S)Nc2ccccc2)C2CC(=O)N(c3ccc(Cl)cc3)C2=O)cc1 (stereo not given) | 0.4 | 71.9* | -4.0 | 0.3 | 24.5* | 2.5
CCn1cc(C(=O)NCCc2ccc(Cl)cc2)c(=O)c2cc(S(=O)(=O)N(C)C)ccc21 | -0.1 | . | -1.9 | 0.7 | 21.8* | 1.2
COc1cccc(/C=N/NC(=O)c2cc3c(OC)cccc3[nH]2)c1O | 0.8 | 92.0* | -2.1 | 1.3 | -4.6 | -1.0
CCOc1[nH]n(-c2ccccc2)c(=O)c1C=Nc1ccc(C)cc1 | -0.4 | 77.3* | 0.9 | -0.2 | 3.0 | -0.3
CN1CCc2c(sc(NC(=O)c3ccc(S(=O)(=O)N4CCCCCC4)cc3)c2C(N)=O)C1 | 32.6* | . | -3.5 | 1.2 | -5.7 | 3.7
O=C(Nc1ccc(N2CCN(Cc3ccccc3F)CC2)cc1)c1ccc([N+](=O)[O-])o1 | -0.5 | . | 2.1 | 2.8 | -5.2 | 89.8*
Cc1ccc(C)c(-c2csc(N)c2C(=O)OC(C)C)c1 | -0.1 | 79.7* | -2.9 | 7.6 | -29.5 | -0.9
COCCN(CC(=O)NC1CCCCC1)C(=O)/C=C/C(=O)c1ccc(OC)cc1O | -0.3 | 108.4* | . | -0.6 | -2.0 | .
CCN(CCNC(=O)Nc1ccc(Cl)cc1)c1ccccc1 | 0.7 | 75.2* | 0.1 | 22.5 | 22.3* | -0.4
CC(=O)Nc1ccc(S(=O)(=O)Nc2nccc(/C=C/c3ccc(Cl)cc3)n2)cc1 | -0.1 | 10.4 | 0.5 | -0.5 | 11.7* | 0.7
CCCc1nnc(NC(=O)CCC(=O)NC2CCCCCC2)s1 | -0.4 | . | -1.9 | 0.4 | 9.0 | 0.4
O=Nc1c(O)n(Cc2ccc(Cl)cc2Cl)c2ccccc12 | -0.1 | 87.1* | -2.4 | 13.0 | -9.2 | 0.6
Cc1cccc(C(=O)NCC(=O)Nc2ccc(S(=O)(=O)Nc3nc(C)cc(C)n3)cc2)c1 | -0.4 | 25.7 | 0.7 | -0.7 | -3.7 | 0.5
CCOC(=O)c1cnc2ccc(OCC)cc2c1N(C)Cc1ccccc1 | 0.4 | 53.7 | -0.6 | 4.8 | 11.2* | 0.3
COC(=O)c1ccccc1S(=O)(=O)N1CCC(C(=O)OC(C)C(=O)N(C)Cc2ccccc2)CC1 (stereo not given) | 0.0 | . | . | -0.2 | 1.5 | .
COc1ccc(CCn2c(C)cc(C(=O)CN3C(=O)C(=O)N(Cc4ccco4)C3=O)c2C)cc1 | -0.1 | . | 2.7 | -0.1 | 0.5 | -1.4
Cc1cc(C)n(CCc2nc(-c3ccc(C(C)(C)C)cc3)cs2)n1 | 1.0 | 67.2 | -1.9 | 30.8 | 11.5* | 1.2
COc1ccc(Nc2nc(-c3ccccc3F)nc3ccccc23)cc1OC | 0.0 | . | 16.0 | 0.6 | -0.7 | 1.2
O=C(N/C(=C/c1ccc(Br)cc1)C(=O)N1CCCCC1)c1ccccc1F | 0.0 | . | -2.3 | -1.3 | -0.9 | -0.8
O=C(Nc1nc2ccccc2s1)Nc1ccc(F)cc1F | 0.1 | . | -2.3 | 4.7 | -2.6 | 5.6
